Results: ChEMBL document CHEMBL1148425, “New fatty acid oxidation inhibitors with increased potency lacking adverse metabolic and electrophysiological properties” (Bioorg Med Chem Lett, 2004)
Blank lines part the entries; values can stand above or below the compound they belong to.

Experiments:
Cytochrome P450 2C9 = Cytochrome P450 2C9 (Homo sapiens, UniProt P11712); test: Inhibition of cytochrome P450 2C9 (human)
[1] = Metabolic stability (% remaining at 30 mins) in human S9.; type: ADME; details: human S9 fraction
In short: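 Incubated 30 min with human liver S9 (2 mg/mL protein, NADH added), n=2. Reported as % parent remaining.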

Cytochrome P450 1A2 = target: T1, Cytochrome P450 1A2 (Homo sapiens, UniProt P05177); test: Inhibition of human cytochrome P450 1A2
T1 sequence (P05177 whole entry): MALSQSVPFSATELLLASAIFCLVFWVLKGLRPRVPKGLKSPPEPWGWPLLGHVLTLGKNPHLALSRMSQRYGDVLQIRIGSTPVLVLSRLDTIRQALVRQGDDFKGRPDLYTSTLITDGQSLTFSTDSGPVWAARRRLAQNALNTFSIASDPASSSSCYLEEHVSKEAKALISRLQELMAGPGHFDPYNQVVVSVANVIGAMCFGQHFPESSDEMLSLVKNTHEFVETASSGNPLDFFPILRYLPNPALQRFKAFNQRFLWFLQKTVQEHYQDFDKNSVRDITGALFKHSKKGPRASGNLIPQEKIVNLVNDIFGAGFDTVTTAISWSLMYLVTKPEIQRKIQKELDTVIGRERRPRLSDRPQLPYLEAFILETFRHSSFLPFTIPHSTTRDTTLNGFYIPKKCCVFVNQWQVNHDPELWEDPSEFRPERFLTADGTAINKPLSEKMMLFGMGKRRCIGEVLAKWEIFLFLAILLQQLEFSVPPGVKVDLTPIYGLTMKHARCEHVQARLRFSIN

Cytochrome P450 3A4 [2] = target: T2, Cytochrome P450 3A4 (Homo sapiens, UniProt P08684); test: Inhibition of cytochrome P450 3A4 (human)
T2 sequence (P08684 whole entry, the tested form may be a part): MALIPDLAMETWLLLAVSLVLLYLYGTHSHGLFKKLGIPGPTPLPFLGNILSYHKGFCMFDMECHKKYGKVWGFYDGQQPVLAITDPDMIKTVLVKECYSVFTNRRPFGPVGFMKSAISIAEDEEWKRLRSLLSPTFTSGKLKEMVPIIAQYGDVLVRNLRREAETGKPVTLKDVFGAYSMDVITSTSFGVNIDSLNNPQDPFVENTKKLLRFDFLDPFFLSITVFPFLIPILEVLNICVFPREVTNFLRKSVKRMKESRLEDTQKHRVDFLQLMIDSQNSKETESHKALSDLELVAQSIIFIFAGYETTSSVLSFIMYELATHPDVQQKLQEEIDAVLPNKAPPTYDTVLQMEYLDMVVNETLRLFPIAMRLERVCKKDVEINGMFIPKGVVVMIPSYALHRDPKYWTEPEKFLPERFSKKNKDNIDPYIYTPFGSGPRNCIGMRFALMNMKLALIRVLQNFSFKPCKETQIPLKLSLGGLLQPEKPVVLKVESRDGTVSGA

Cavia porcellus [3] = species on record: Cavia porcellus; test: Electrophysiological effect on isolated guinea pig heart as change in coronary perfusion pressure at 3 uM; type: functional
Cavia porcellus [4] = species on record: Cavia porcellus; test: Electrophysiological effect on isolated guinea pig heart as change in H-V interval at 3 uM; type: functional
Cavia porcellus [5] = species on record: Cavia porcellus; test: Electrophysiological effect on isolated guinea pig heart as change in S-H interval at 3 uM; type: functional
[6] = Time to reach maximum concentration in rat after 2 mg/kg peroral administration; type: ADME, organism-based; parameters: dose 2 mg/kg, route oral; details: in vivo, po
[7] = Volume of distribution of compound in rat after 1 mg/kg i.v. administration; type: ADME, organism-based; parameters: dose 1 mg/kg, route intravenous; details: in vivo, iv, read-out: Vdss
[8] = Half life in rat after 2 mg/kg peroral administration; type: ADME, organism-based; parameters: dose 2 mg/kg, route oral; details: in vivo, po
[9] = Clearance of compound in rat after 1 mg/kg i.v. administration; type: ADME, organism-based; parameters: dose 1 mg/kg, route intravenous; details: plasma, iv, read-out: Clp
[10] = Total concentration in rat after 1 mg/kg i.v. administration in 24 hours; type: ADME, organism-based; parameters: dose 1 mg/kg, route intravenous; details: in vivo, iv
Cytochrome P450 3A4 [11] = target: T2, Cytochrome P450 3A4; test: Inhibition of human cytochrome P450 3A4
[12] = Oral bioavailability in rat (dose 2 mg/kg); type: ADME, organism-based; details: in vivo
[13] = Half life in rat after 1 mg/kg i.v. administration; type: ADME, organism-based; parameters: dose 1 mg/kg, route intravenous; details: in vivo, iv
[14] = Maximum concentration in rat after 2 mg/kg peroral administration; type: ADME, organism-based; parameters: dose 2 mg/kg, route oral; details: in vivo, po
[15] = Total concentration in rat after 2 mg/kg peroral administration in 24 hours; type: ADME, organism-based; parameters: dose 2 mg/kg, route oral; details: in vivo, po
Cavia porcellus [16] = species on record: Cavia porcellus; test: Electrophysiological effect on isolated guinea pig heart as change in S-H interval at 10 uM; type: functional
[17] = Time to reach maximum concentration in rat after 2 mg/kg peroral administration; 4-6; type: ADME, organism-based; parameters: dose 2 mg/kg, route oral; details: in vivo, po
Cavia porcellus [18] = species on record: Cavia porcellus; test: Electrophysiological effect on isolated guinea pig heart as change in H-V interval at 10 uM; type: functional
Cavia porcellus [19] = species on record: Cavia porcellus; test: Electrophysiological effect on isolated guinea pig heart as change in coronary perfusion pressure at 10 uM; type: functional
[20] = target: T3, Peroxisomal acyl-coenzyme A oxidase 1 (Rattus norvegicus) (UniProt P07872); test: Inhibition of rat heart mitochondrial Palmitoyl-CoA oxidation at 30 uM
T3 sequence (whole entry): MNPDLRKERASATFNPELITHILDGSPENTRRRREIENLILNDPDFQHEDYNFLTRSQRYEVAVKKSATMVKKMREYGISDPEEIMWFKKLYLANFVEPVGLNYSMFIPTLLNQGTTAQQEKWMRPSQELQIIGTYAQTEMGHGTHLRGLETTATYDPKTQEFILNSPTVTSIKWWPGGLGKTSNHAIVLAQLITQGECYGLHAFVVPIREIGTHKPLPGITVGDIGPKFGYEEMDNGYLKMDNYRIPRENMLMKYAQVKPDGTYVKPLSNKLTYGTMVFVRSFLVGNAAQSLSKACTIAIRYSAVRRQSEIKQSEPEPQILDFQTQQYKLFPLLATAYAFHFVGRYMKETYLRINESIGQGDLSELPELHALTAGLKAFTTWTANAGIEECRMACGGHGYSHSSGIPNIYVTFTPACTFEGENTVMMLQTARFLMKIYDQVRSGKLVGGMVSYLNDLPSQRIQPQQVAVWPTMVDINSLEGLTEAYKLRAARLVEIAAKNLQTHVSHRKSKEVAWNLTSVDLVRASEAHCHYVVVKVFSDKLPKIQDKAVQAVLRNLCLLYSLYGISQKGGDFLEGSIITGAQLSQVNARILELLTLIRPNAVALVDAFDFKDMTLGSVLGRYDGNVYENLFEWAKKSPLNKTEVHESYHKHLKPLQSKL
In short: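 Rat heart mitochondrial preparations incubated with 1-[¹⁴C]-palmitoylCoA as the long-chain fatty acid oxidation substrate. Oxidation inhibition was reported as % inhibition at the listed test concentration, averaged from two or three measurements.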

Chain of Cytochrome P450 2C9 (P11712 whole entry): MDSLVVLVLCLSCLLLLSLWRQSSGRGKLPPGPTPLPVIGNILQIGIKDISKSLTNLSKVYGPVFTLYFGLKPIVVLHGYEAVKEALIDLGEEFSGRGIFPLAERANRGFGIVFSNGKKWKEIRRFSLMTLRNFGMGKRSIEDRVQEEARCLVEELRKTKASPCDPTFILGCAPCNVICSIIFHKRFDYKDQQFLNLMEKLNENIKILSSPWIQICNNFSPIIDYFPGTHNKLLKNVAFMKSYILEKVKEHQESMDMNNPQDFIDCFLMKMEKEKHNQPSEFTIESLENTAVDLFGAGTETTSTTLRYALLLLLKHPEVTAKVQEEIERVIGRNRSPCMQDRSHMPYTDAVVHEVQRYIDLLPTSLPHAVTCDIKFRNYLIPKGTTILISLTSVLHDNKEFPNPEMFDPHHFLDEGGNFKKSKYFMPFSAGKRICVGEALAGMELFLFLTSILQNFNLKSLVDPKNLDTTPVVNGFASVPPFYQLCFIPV

- IC50 (Cytochrome P450 2C9): 24 µM
- remaining at 0.5 h [1]: 58%
- IC50 (Cytochrome P450 1A2): 6 µM
- IC50 (Cytochrome P450 3A4 [2]): 37 µM
SMILES: Cc1nc2cc(OC[C@H](O)CN3CCN(CC(=O)Nc4cccc(-c5ccccc5)c4)CC3)ccc2s1
- Delta CPP (Cavia porcellus [3]): -4.3 mmHg
- Delta H-V (Cavia porcellus [4]): 0 ms
- Delta S-H (Cavia porcellus [5]): 3 ms

- remaining at 0.5 h [1]: 1%
SMILES: Cc1nc2cc(OC[C@H](O)CN3CCN(CC(=O)N[C@H]4CCc5ccccc54)CC3)ccc2s1

- remaining at 0.5 h [1]: 25%
SMILES: Cc1nc2cc(OC[C@H](O)CN3CCN(CC(=O)Nc4ccc(Cl)c(C(F)(F)F)c4)CC3)ccc2s1

- IC50 (Cytochrome P450 2C9): > 100 µM
- Tmax [6]: 49.8 min
- remaining at 0.5 h [1]: 50%
- IC50 (Cytochrome P450 1A2): > 100 µM
- Vd [7]: 6.2 L/kg
- half-life [8]: 72 min
- clearance [9]: 54.5 mL/min/kg
- AUC at 24 h [10]: 313 ng·h/mL
- IC50 (Cytochrome P450 3A4 [11]): 23 µM
- bioavailability [12]: 19.5%
- half-life [13]: 84 min
- Cmax [14]: 26.1 ng/mL
- AUC at 24 h [15]: 61.1 ng·h/mL
SMILES: Cc1nc2cc(OC[C@H](O)CN3CCN(CC(=O)Nc4c(C)cccc4C)CC3)ccc2s1
- Delta CPP (Cavia porcellus [3]): -8 mmHg
- Delta H-V (Cavia porcellus [4]): 4 ms
- Delta S-H (Cavia porcellus [5]): 3 ms

- inhibition [20]: 42%
SMILES: Cc1nc2cc(OC[C@H](O)CN3CCN(CC(=O)Nc4ccc(C#N)cc4)CC3)ccc2s1

- remaining at 0.5 h [1]: 27%
SMILES: Cc1nc2cc(OC[C@H](O)CN3CCN(CC(=O)NCCc4ccccc4)CC3)ccc2s1

- remaining at 0.5 h [1]: 15%
SMILES: Cc1nc2cc(OC[C@H](O)CN3CCN(CC(=O)Nc4cccc(Oc5ccccc5)c4)CC3)ccc2s1

Second part, the compound before the results:

SMILES: Cc1nc2cc(OC[C@H](O)CN3CCN(CC(=O)Nc4cccc5ccccc45)CC3)ccc2s1
- remaining at 0.5 h [1]: 50%

SMILES: Cc1nc2cc(OC[C@H](O)CN3CCN(CC(=O)Nc4ccc(Oc5ccc(Cl)cc5)cc4)CC3)ccc2s1
- remaining at 0.5 h [1]: 64%

SMILES: COc1ccc(NC(=O)CN2CCN(C[C@@H](O)COc3ccc4sc(C)nc4c3)CC2)cc1
- remaining at 0.5 h [1]: 41%

SMILES: Cc1nc2cc(OC[C@H](O)CN3CCN(CC(=O)N[C@@H](C)c4ccc5ccccc5c4)CC3)ccc2s1
- remaining at 0.5 h [1]: 14%

SMILES: Cc1nc2cc(OC[C@H](O)CN3CCN(CC(=O)Nc4cccc5[nH]ccc45)CC3)ccc2s1
- remaining at 0.5 h [1]: 35%

SMILES: Cc1nc2cc(OC[C@H](O)CN3CCN(CC(=O)Nc4ccc(Oc5ccccc5)cc4)CC3)ccc2s1
- remaining at 0.5 h [1]: 18%

SMILES: CCn1c2ccccc2c2cc(NC(=O)CN3CCN(C[C@@H](O)COc4ccc5sc(C)nc5c4)CC3)ccc21
- IC50 (Cytochrome P450 2C9): > 100 µM
- remaining at 0.5 h [1]: 62%
- Delta S-H (Cavia porcellus [16]): 1 ms
- Tmax [17]: 6 h
- IC50 (Cytochrome P450 1A2): > 100 µM
- Vd [7]: 3.4 L/kg
- half-life [8]: 156 min
- clearance [9]: 13.5 mL/min/kg
- AUC at 24 h [10]: 1320 ng·h/mL
- IC50 (Cytochrome P450 3A4 [11]): 39 µM
- Delta CPP (Cavia porcellus [3]): 0.7 mmHg
- Delta H-V (Cavia porcellus [18]): 0 ms
- bioavailability [12]: 17.5%
- half-life [13]: 180 min
- Cmax [14]: 26.3 ng/mL
- Delta H-V (Cavia porcellus [4]): 0 ms
- AUC at 24 h [15]: 230 ng·h/mL
- Delta CPP (Cavia porcellus [19]): -0.4 mmHg
- Delta S-H (Cavia porcellus [5]): 0 ms

SMILES: Cc1nc2cc(OC[C@H](O)CN3CCN(CC(=O)Nc4cccc5nsnc45)CC3)ccc2s1
- remaining at 0.5 h [1]: 11%

SMILES: Cc1nc2cc(OC[C@H](O)CN3CCN(CC(=O)N[C@H]4CCCc5ccccc54)CC3)ccc2s1
- remaining at 0.5 h [1]: 2%

SMILES: Cc1nc2cc(OC[C@H](O)CN3CCN(CC(=O)Nc4ccc5c(c4)CCCC5)CC3)ccc2s1
- remaining at 0.5 h [1]: 2%

SMILES: Cc1nc2cc(OC[C@H](O)CN3CCN(CC(=O)Nc4ccccc4Oc4ccccc4)CC3)ccc2s1
- inhibition [20]: 34%

SMILES: Cc1nc2cc(OC[C@H](O)CN3CCN(CC(=O)N[C@H](C)c4ccc(F)cc4)CC3)ccc2s1
- inhibition [20]: 40%

SMILES: Cc1nc2cc(OC[C@H](O)CN3CCN(CC(=O)NC4CCCCC4)CC3)ccc2s1
- remaining at 0.5 h [1]: 37%

SMILES: Cc1nc2cc(OC[C@H](O)CN3CCN(CC(=O)N[C@H](C)c4ccccc4)CC3)ccc2s1
- inhibition [20]: 23%

SMILES: Cc1nc2cc(OC[C@H](O)CN3CCN(CC(=O)Nc4cccc5ncccc45)CC3)ccc2s1
- remaining at 0.5 h [1]: 2%
